# Results as given in ChEMBL document CHEMBL1139544, “Potent, orally active corticotropin-releasing factor receptor-1 antagonists containing a tricyclic pyrrolopyridine or pyrazolopyridine core” (J Med Chem, 2005).
# Tests used:
# [1] = molecular target: T1, Corticotropin-releasing factor receptor 1 (Homo sapiens, UniProt P34998); assay: Inhibition of [125I]sauvagine binding to corticotropin releasing factor receptor 1 expressed in LtK- cells; Not active (<30% inhibition at 10 uM); type: cell-based
# T1 sequence (P34998 whole entry): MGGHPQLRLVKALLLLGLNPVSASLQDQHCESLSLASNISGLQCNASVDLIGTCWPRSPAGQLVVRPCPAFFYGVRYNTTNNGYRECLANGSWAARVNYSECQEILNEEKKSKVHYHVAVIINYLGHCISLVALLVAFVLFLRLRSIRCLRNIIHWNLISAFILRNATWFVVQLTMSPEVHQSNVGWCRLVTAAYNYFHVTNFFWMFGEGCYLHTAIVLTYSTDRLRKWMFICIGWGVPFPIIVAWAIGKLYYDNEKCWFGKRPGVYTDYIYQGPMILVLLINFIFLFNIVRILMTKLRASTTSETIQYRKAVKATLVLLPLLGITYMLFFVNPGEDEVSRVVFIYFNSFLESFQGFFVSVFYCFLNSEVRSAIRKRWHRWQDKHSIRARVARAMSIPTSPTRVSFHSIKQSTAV
# [2] = molecular target: T1, Corticotropin-releasing factor receptor 1; assay: Inhibition of [125I]sauvagine binding to corticotropin releasing factor receptor 1 expressed in LtK- cells; type: cell-based
# [3] = molecular target: Corticotropin releasing factor receptor (Rattus norvegicus, UniProt P47866+P35353); assay: Inhibition of corticotropin releasing factor stimulated adrenocorticotropic hormone release from rat pituitary cells; type: functional, cell-based; details: pituitary gland cell
# Outline: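 Pituitaries from 7-week-old female Sprague Dawley rats were digested with collagenase and plated at 40 000 cells/well in 3% FCS/BBM-T for 2-3 days. Compound (1 pM–1 µM) was added with 0.5 nM r/hCRF for 4 h at 37 °C. ACTH in the medium was measured by RIA, and IC50 was obtained by nonlinear curve fitting.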
# [4] = Bioavailability in rat (dose 10 mg/kg p.o. and 10 mg/kg, i.v.); type: ADME, organism-based; details: in vivo, po
# Outline: (§1)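 Male Sprague Dawley rats were given one compound intravenously via tail vein and by oral gavage (N = 3/time point), dosed in purified water at 2 mL/kg. Terminal blood and brain were taken at set times for composite sampling. Plasma was acetonitrile-precipitated and analysed by LC-MS/MS (LLOQ 5 ng/mL). Parameters came from a noncompartmental model.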
# [5] = Volume of distribution in rat following administration of 10 mg/kg, p.o. and 10 mg/kg, i.v.; type: ADME, organism-based; details: in vivo, iv; outline: as §1
# [6] = Total body clearance in rat following administration of 10 mg/kg, p.o. and 10 mg/kg, i.v.; type: ADME, organism-based; details: in vivo, iv; outline: as §1
# [7] = Half life in rat following administration of 10 mg/kg, p.o. and 10 mg/kg, i.v.; type: ADME, organism-based; details: in vivo; outline: as §1
# [8] = Half life in rat following administration of 10 mg/kg, p.o. and 10 mg/kg i.v.; type: ADME, organism-based; details: in vivo; outline: as §1
# [9] = Bioavailability in rat following administration of 10 mg/kg, p.o. and 10 mg/kg i.v.; type: ADME, organism-based; details: in vivo, po; outline: as §1
# [10] = Total body clearance in rat following administration of 10 mg/kg, p.o. and 10 mg/kg i.v.; type: ADME, organism-based; details: in vivo, iv; outline: as §1
# [11] = Volume of distribution in rat following administration of 10 mg/kg, p.o. and 5 mg/kg, i.v.; type: ADME, organism-based; details: in vivo, iv; outline: as §1
# [12] = Total body clearance in rat following administration of 10 mg/kg, p.o. and 5 mg/kg, i.v.; type: ADME, organism-based; details: in vivo, iv; outline: as §1
# [13] = Bioavailability in rat following administration of 10 mg/kg, p.o. and 5 mg/kg, i.v.; type: ADME, organism-based; details: in vivo, po; outline: as §1
# [14] = Half life in rat following administration of 10 mg/kg, p.o. and 5 mg/kg, i.v.; type: ADME, organism-based; details: in vivo; outline: as §1
# [15] = Half life in rat following administration of 2 mg/kg, p.o. and 1 mg/kg, i.v.; type: ADME, organism-based; details: in vivo
# Outline: (§2)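 Cassette study in male Sprague Dawley rats: five compounds were co-administered at 2 mg/kg po (gavage) and by tail-vein iv (N = 3/time point), in purified water at 2 mL/kg. Composite terminal plasma sampling was used. Plasma was acetonitrile-precipitated for LC-MS/MS (LLOQ 5 ng/mL). Parameters came from a noncompartmental model.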
# [16] = Total body clearance in rat following administration of 2 mg/kg, p.o. and 1 mg/kg, i.v.; type: ADME, organism-based; details: in vivo, iv; outline: as §2
# [17] = Volume of distribution in rat following administration of 2 mg/kg, p.o. and 1 mg/kg, i.v.; type: ADME, organism-based; details: in vivo, iv; outline: as §2
# [18] = Bioavailability in rat (dose 2 mg/kg p.o. and 1 mg/kg, i.v.); type: ADME, organism-based; details: in vivo, po; outline: as §2
structure (smiles),measurement,setting,value
CCCC(CCC)N1CCc2c3c1cc(C)nc3nn2-c1ccc(Cl)cc1Cl,Ki,[1],Not Active
CCCC(CCC)N1CCc2cn(-c3ccc(C)cc3)c3nc(C)cc1c23,Ki,[2],0.03 µM
CCCC(CCC)N1CCc2cn(Cc3ccc(Cl)cc3C)c3nc(C)cc1c23,Ki,[2],1.9 µM
CCC(COC)N1CCc2cn(-c3ccc(Cl)cc3C#N)c3nc(C)cc1c23 (stereo unspecified),Ki,[2],0.04 µM
COCC(COC)N1CCc2cn(-c3ccc(Cl)cc3C#N)c3nc(C)cc1c23,Ki,[2],0.12 µM
CCCC(CCC)N1CCc2cn(-c3ccccc3OC)c3nc(C)cc1c23,Ki,[2],0.055 µM
CCC(CC)N1CCc2cn(-c3ccc(Cl)cc3C#N)c3nc(C)cc1c23,Ki,[2],0.062 µM
CCCC(CCC)N1CCc2cn(-c3ccc(S(C)(=O)=O)cc3Cl)c3nc(C)cc1c23,IC50,[3],0.25 µM
same,Ki,[2],0.013 µM
same,bioavailability,[4],74%
same,Vd,[5],66 L/kg
same,clearance,[6],9.12 L/h/kg
same,half-life,[7],5 h
CCCC(CCC)N1CCc2cn(-c3ccc(OC)cc3C)c3nc(C)cc1c23,IC50,[3],0.039 µM
same,Ki,[2],0.0065 µM
same,bioavailability,[4],18%
same,Vd,[5],53 L/kg
same,clearance,[6],6.42 L/h/kg
same,half-life,[7],5.7 h
CCCC(CCC)N1CCc2cn(-c3ccc(C)cc3Cl)c3nc(C)cc1c23,IC50,[3],0.014 µM
same,Ki,[2],0.0035 µM
same,Vd,[5],38 L/kg
same,half-life,[8],6.3 h
same,bioavailability,[9],24%
same,clearance,[10],4.2 L/h/kg
CCCC(CCC)N1CCc2cn(-c3ccc(OC)nc3OC)c3nc(C)cc1c23,IC50,[3],0.029 µM
same,Ki,[2],0.0054 µM
same,bioavailability,[4],50%
same,Vd,[5],62 L/kg
same,clearance,[6],4.2 L/h/kg
same,half-life,[7],10 h
CCCC(CCC)N1CCc2nn(-c3ccc(Cl)cc3Cl)c3nc(C)cc1c23,IC50,[3],0.0068 µM
same,Ki,[2],0.0029 µM
same,Vd,[11],44 L/kg
same,clearance,[12],2.58 L/h/kg
same,bioavailability,[13],7%
same,half-life,[14],12 h
CCCC(CCC)N1CCc2cn(-c3ccc(Cl)cc3Cl)c3nc(C)cc1c23,Ki,[2],0.0042 µM
CCCC(CCC)N1CCc2cn(-c3ccc(Cl)cc3C#N)c3nc(C)cc1c23,Ki,[2],0.013 µM
Cc1cc2c3c(cn(-c4ccc(Cl)cc4C#N)c3n1)CCN2C,Ki,[1],Not Active
CCCCN1CCc2cn(-c3ccc(Cl)cc3C#N)c3nc(C)cc1c23,Ki,[2],0.049 µM
CCCC(CCC)N1CCc2cn(-c3ccc(C#N)cc3Cl)c3nc(C)cc1c23,Ki,[2],0.0072 µM
CCC(COC)N1CCc2cn(-c3c(C)cc(Cl)cc3C)c3nc(C)cc1c23 (stereo unspecified),IC50,[3],0.027 µM
same,half-life,[15],2.5 h
same,Ki,[2],0.016 µM
same,clearance,[16],5.22 L/h/kg
same,Vd,[17],19 L/kg
same,bioavailability,[18],66%
CCC(CC)N1CCc2cn(-c3ccc(OC(F)(F)F)cc3C)c3nc(C)cc1c23,IC50,[3],0.048 µM
same,half-life,[15],33 h
same,Ki,[2],0.006 µM
same,clearance,[16],1.68 L/h/kg
same,Vd,[17],80 L/kg
same,bioavailability,[18],76%
CCCC(CCC)N1CCc2cn(-c3cccc(OC)c3)c3nc(C)cc1c23,Ki,[2],0.19 µM
CCCCN(CC)c1nc(C)nc2c1c(C)c(C)n2-c1c(C)cc(C)cc1C [ANTALARMIN],Ki,[2],0.0031 µM
